According to paper PMC11362829 (RSC Advances, 2024):
In brackets after ≈: the same amount, converted by molar mass.

What was measured:
[1] = test system: M. tuberculosis H37Rv mc^2 6206; assay: Screening against M. tuberculosis and MIC by Alamar Blue assay; assay type: cell-based; details: for MIC: Mycobacterium tuberculosis, H37RV, read-out: MIC against M. tuberculosis
[2] = molecular target: T1, recombinant E. coli DXR enzyme (EcDXR) (Escherichia coli, UniProt P45568); assay: DXR enzyme inhibition assay; assay type: biochemical; details: for inhibition at 50 µM: read-out: % Inhibition at 50 μM, EcDXR, 50 μM; for inhibition at 100 µM: read-out: % Inhibition at 100 μM, in vitro EcDXR inhibition, 100 μM
T1 sequence (P45568 1-398): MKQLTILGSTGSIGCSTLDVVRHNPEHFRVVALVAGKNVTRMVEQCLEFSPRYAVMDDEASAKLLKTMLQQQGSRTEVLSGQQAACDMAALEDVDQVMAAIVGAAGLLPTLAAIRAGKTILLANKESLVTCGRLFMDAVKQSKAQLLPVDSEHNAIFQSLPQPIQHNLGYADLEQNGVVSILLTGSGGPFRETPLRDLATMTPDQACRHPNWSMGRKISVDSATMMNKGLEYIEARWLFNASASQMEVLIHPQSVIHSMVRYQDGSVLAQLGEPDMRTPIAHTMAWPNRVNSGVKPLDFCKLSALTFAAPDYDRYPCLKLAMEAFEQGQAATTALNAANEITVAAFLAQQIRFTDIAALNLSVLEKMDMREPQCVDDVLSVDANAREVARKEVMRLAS
Outline: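 Recombinant E. coli DXR, assayed with a commercial kit following the vendor protocol. Test compound from a DMSO stock; final DMSO ~0.2% v/v or lower. Enzyme and compound pre-incubated with shaking for 10 minutes, then DXP added to start the reaction. NADPH consumption read kinetically at 340 nm. Inhibition taken at a single level or across five levels for IC50. IC50 from one representative experiment run in duplicate.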

[3] = Dilution of DMSO stock with the aqueous assay buffer; assay type: physicochemical; details: dilution for the 50 μM enzyme assay
E. coli = assay: Screening against ESKAPE pathogens: E. coli; assay type: cell-based
Outline: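 E. coli grown in LB at 37 °C with shaking at 200 rpm to turbidity, then diluted to OD600 0.02. Test compound freshly dissolved in DMSO and added at one of two single levels. Growth judged visually after 24 h at 37 °C against DMSO-treated controls.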

O=C(NC(c1ccccc1)P(=O)(O)O)c1ccccc1O (stereo not drawn) [Compound 20a, ((2-Hydroxybenzamido)(phenyl)methyl)phosphonic acid]
Effect on M. tuberculosis growth ([1]; 200 μM): none of the tested compounds affected M. tuberculosis growth | IC50 [2]: 33.2 µM | fold less potency than its counterpart 22a ([2]; EcDXR IC50 compared to 22a): ~2 fold | inhibition at 50 µM [2]: 94.6%

O=C(NCP(=O)(O)O)c1ccccc1O [Compound 20b, ((2-hydroxybenzamido)methyl)phosphonic acid]
Behaviour during dilution with the aqueous buffer [3]: precipitated during dilution

CC(NC(=O)c1ccccc1O)P(=O)(O)O (stereo not drawn) [Compound 20c, (1-(2-Hydroxybenzamido)ethyl)phosphonic acid]
Behaviour during dilution with the aqueous buffer [3]: precipitated during dilution

O=C(NC(c1cccc2ccccc12)P(=O)(O)O)c1ccccc1O (stereo not drawn) [Compound 20d, ((2-Hydroxybenzamido)(naphthalen-1-yl)methyl)phosphonic acid]
Effect on M. tuberculosis growth ([1]; 500 μM): inhibited M. tuberculosis growth | MIC [1]: > 250 µM | IC50 [2]: 32.9 µM | folds less potent than 22d ([2]; EcDXR IC50 compared to 22d): ~8 fold | inhibition at 50 µM [2]: 81.3%

O=C(NC(c1ccc(Cl)c(Cl)c1)P(=O)(O)O)c1ccccc1O (stereo not drawn) [Compound 20e, ((3,4-Dichlorophenyl)(2-hydroxybenzamido)methyl)phosphonic acid]
Effect on M. tuberculosis growth ([1]; 500 μM): inhibited M. tuberculosis growth | MIC [1]: > 250 µM | Behaviour during dilution with the aqueous buffer [3]: precipitated during dilution

O=C(NC(c1ccccc1)P(=O)(O)O)c1cccc(O)c1O (stereo not drawn) [Compound 21a, ((2,3-Dihydroxybenzamido)(phenyl)methyl)phosphonic acid]
Effect on M. tuberculosis growth ([1]; 200 μM): none of the tested compounds affected M. tuberculosis growth | inhibition at 50 µM [2]: 66.5%

O=C(NCP(=O)(O)O)c1cccc(O)c1O [Compound 21b, ((2,3-Dihydroxybenzamido)methyl)phosphonic acid]
inhibition at 50 µM [2]: 68.4%

CC(NC(=O)c1cccc(O)c1O)P(=O)(O)O (stereo not drawn) [Compound 21c, (1-(2,3-Dihydroxybenzamido)ethyl)phosphonic acid]
inhibition at 50 µM [2]: 60.1%

O=C(NC(c1cccc2ccccc12)P(=O)(O)O)c1cccc(O)c1O (stereo not drawn) [Compound 21d, ((2,3-Dihydroxybenzamido)(naphthalen-1-yl)methyl)phosphonic acid]
inhibition at 50 µM [2]: 78.5%

O=C(NC(c1ccccc1)P(=O)(O)O)c1ccc2ccccc2c1O (stereo not drawn) [Compound 22a, ((1-Hydroxy-2-naphthamido)(phenyl)methyl)phosphonic acid]
Effect on M. tuberculosis growth ([1]; 200 μM): none of the tested compounds affected M. tuberculosis growth | IC50 [2]: 16.9 µM | folds lower potency than 22b ([2]; EcDXR IC50 compared to 22b): ~57 fold | inhibition at 50 µM [2]: 70.9%

O=C(NCP(=O)(O)O)c1ccc2ccccc2c1O [Compound 22b, ((1-Hydroxy-2-naphthamido)methyl)phosphonic acid]
Activity against E. coli (E. coli): inactive against E. coli | Effect on M. tuberculosis growth ([1]; 500 μM): inhibited M. tuberculosis growth | MIC [1]: > 250 µM | IC50 [2]: 0.29 µM | inhibition at 50 µM [2]: 76.3%

CC(NC(=O)c1ccc2ccccc2c1O)P(=O)(O)O (stereo not drawn) [Compound 22c, (1-(1-Hydroxy-2-naphthamido)ethyl)phosphonic acid]
inhibition at 50 µM [2]: 84.2%

O=C(NC(c1cccc2ccccc12)P(=O)(O)O)c1ccc2ccccc2c1O (stereo not drawn) [Compound 22d, ((1-Hydroxy-2-naphthamido)(naphthalen-1-yl)methyl)phosphonic acid]
Activity against E. coli (E. coli): inactive against E. coli | Effect on M. tuberculosis growth ([1]; 500 μM): inhibited M. tuberculosis growth | MIC [1]: 125 µM (≈ 50.9 µg/mL) | IC50 [2]: 4.44 µM | fold improvement in IC50 value compared to 22a ([2]; EcDXR IC50 compared to 22a): ~4 fold | inhibition at 50 µM [2]: 73.7%

O=C(NC(c1ccccc1)P(=O)(O)O)c1coc2ccccc2c1=O (stereo not drawn) [Compound 23a, ((4-Oxo-4H-chromene-3-carboxamido)(phenyl)methyl)phosphonic acid]
Effect on M. tuberculosis growth ([1]; 200 μM): none of the tested compounds affected M. tuberculosis growth | IC50 [2]: 6.09 µM | inhibition at 50 µM [2]: 79.8%

O=C(NCc1ccccc1)c1ccc2ccccc2c1O [Compound 25a, N-Benzyl-1-hydroxy-2-naphthamide]
% Inhibition at 50 μM ([2]; EcDXR, 50 μM): 30.4% | inhibition at 50 µM [2]: 30%

O=C(NCCc1ccccc1)c1ccc2ccccc2c1O [Compound 25b, 1-Hydroxy-N-phenethyl-2-naphthamide]
inhibition at 50 µM [2]: 4.69%

O=C(NCCCc1ccccc1)c1ccc2ccccc2c1O [Compound 25c, 1-Hydroxy-N-(3-phenylpropyl)-2-naphthamide]
inhibition at 50 µM [2]: 31.3%

O=C(O)c1cccc(O)c1O [Compound F2, 2,3-Dihydroxy benzoic acid]
inhibition at 100 µM [2]: 93.3%

O=C(O)c1ccc2ccccc2c1O [Compound F7, 1-Hydroxy-2-naphthoic acid]
inhibition at 100 µM [2]: 100%

O=Cc1cccc(O)c1O [Compound F9, 2,3-dihydroxy benzaldehyde]
inhibition at 100 µM [2]: 86.5%

O=C(O)c1coc2ccccc2c1=O [Compound F10, Chromone-3-carboxylic acid]
inhibition at 100 µM [2]: 100%

O=C(O)c1ccccc1O [Compound F12, Salicylic acid]
inhibition at 100 µM [2]: 87.4%

O=CN(O)CCCP(=O)(O)O [FSM, Fosmidomycin, reference compound]
inhibition at 100 µM [2]: 100%
